Assay [1] relates to Rattus norvegicus. As to the kind of experiment: Effect of the 25 mg/kg compound on 3-alpha,5alpha-THPROG concentration in rat plasma after 30 min of intraperitoneal administration. It is filed as functional, organism-based. Details: dose 25 mg/kg. The essentials: (§1)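 Male Sprague–Dawley rats, about 60 days old, given 25 mg/kg ip in saline with three drops Tween 80 per 5 mL, 0.3 mL/100 g; sampled 30 min later. Brain taken after focused microwave irradiation of the head, plasma after guillotine. Cortex and plasma extracted with ethyl acetate; steroids measured by radioimmunoassay. Results in ng/g tissue, at least eight rats per group, compared with vehicle-treated rats.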

For assay [2], the target named is GABA-A receptor; anion channel. In words: Displacement of [3H]flunitrazepam from central benzodiazepine GABA-A receptor of rat cerebral cortex. It is filed as tissue-based. The essentials:
(§2)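 Rat cerebral cortex homogenised in 50 vol ice-cold 50 mM Tris-HCl pH 7.4, spun twice at 20 000g for 10 min. Membranes (0.4–0.5 mg protein) incubated with [3H]flunitrazepam for 60 min at 0 °C. Rapid filtration on GF/B filters, scintillation counting. Nonspecific binding with 5 μM diazepam. Means of three experiments in duplicate; Ki reported.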

In assay [3] the test system is Rattus norvegicus. In words: Effect of the 25 mg/kg compound on 3-alpha,5alpha-THDOC concentration in rat plasma after 30 min of intraperitoneal administration. Format: functional, organism-based. Details: dose 25 mg/kg. The essentials:
as §1

Assay [4] has as its system Rattus norvegicus. In words: Effect of the 25 mg/kg compound on progesterone concentration in rat plasma after 30 min of intraperitoneal administration. It is filed as functional, organism-based. Details: dose 25 mg/kg. The essentials:
as §1

Assay [5] has as its target Benzodiazepine receptors; peripheral & central (Rattus norvegicus) (UniProt O09028+P15431+P18506+P18508+P19969+P20236+P23574+P23576+P28471+P28473+P30191+P62813+P63079+P63138+Q91ZM7+Q9ES14+P16257). In words: Ratio of inhibition for peripheral benzodiazepine receptor of rat ovary and central benzodiazepine GABA-A receptor. It is filed as tissue-based. Details: scale not given here. The settings on record: Female gonad.

The subject of assay [6] is Rattus norvegicus. In words: Effect of the 25 mg/kg compound on 3-alpha,5alpha-THPROG concentration in rat cerebral cortex after 30 min of intraperitoneal administration. It is filed as functional, organism-based. Details: dose 25 mg/kg. Put shortly:
as §1

In assay [7] the target is T1, Translocator protein (Rattus norvegicus, UniProt P16257). In words: Inhibitory concentration against peripheral benzodiazepine receptor of rat ovary. It is filed as tissue-based, Female gonad. The essentials:
(§3)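 Rat tissue (cerebral cortex, ovary) homogenised in 50 vol PBS pH 7.4 at 4 °C, spun at 40 000g for 30 min, washed, resuspended in 10 vol PBS. […] Filtration on polyethyleneimine-soaked GF/B filters, scintillation counting. […] Means of three experiments in duplicate; Ki reported.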

The target of assay [8] is GABA-A receptor; anion channel. In words: Inhibitory concentration of central benzodiazepine GABA-A receptor of rat cerebral cortex. It is filed as tissue-based. Put shortly:
as §2

Assay [9] concerns Rattus norvegicus. As to the kind of experiment: Effect of the 25 mg/kg compound on progesterone concentration in rat cerebral cortex after 30 min of intraperitoneal administration. Format: functional, organism-based. Details: dose 25 mg/kg. The essentials:
as §1

Assay [10] deals with T1, Translocator protein. As to the kind of experiment: Displacement of [3H]PK11195 from peripheral benzodiazepine receptor of rat cerebral cortex. Format: tissue-based. The essentials:
as §3

For assay [11], the target named is T1, Translocator protein. In words: Displacement of [3H]-PK11195 from peripheral benzodiazepine receptor of rat ovary. It is filed as tissue-based, Female gonad. The essentials: as §3
The test system of assay [12] is Rattus norvegicus. As to the kind of experiment: Effect of the 25 mg/kg compound on 3-alpha,5alpha-THDOC concentration in rat cerebral cortex after 30 min of intraperitoneal administration. Format: functional, organism-based. Details: dose 25 mg/kg. The essentials:
as §1

In assay [13] the target is T1, Translocator protein. In words: Inhibitory concentration against peripheral benzodiazepine receptor of rat cerebral cortex. It is filed as tissue-based. Put shortly: as §3

T1 sequence (P16257 whole entry, looked up): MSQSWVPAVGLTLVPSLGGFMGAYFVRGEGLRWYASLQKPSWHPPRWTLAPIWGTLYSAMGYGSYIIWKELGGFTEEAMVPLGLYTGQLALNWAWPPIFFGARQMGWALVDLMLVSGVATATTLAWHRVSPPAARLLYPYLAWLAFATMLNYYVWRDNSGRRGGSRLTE

On to `CCCCN(CCCC)C(=O)Cc1c(-c2ccc(Cl)cc2)nc2c(Cl)cc(Cl)cn12`, for which the Concentration in the assay with Rattus norvegicus [1] worked out at 27.5 ng/mL; in the assay with Rattus norvegicus [3], 16.2 ng/mL; in the assay on Rattus norvegicus [4], 19 ng/mL; in the assay on Rattus norvegicus [6] it was 9.1 ng/g; in the assay with Rattus norvegicus [9], 11.5 ng/g; with Rattus norvegicus [12], 3.5 ng/g. Moreover, the figures for the Ki (in [2]; on Translocator protein [10]; at Translocator protein [11]) were 7750 nM, 2.68 nM and 13.2 nM, respectively. For the same compound, the Selectivity index in assay [5] turned out to be 2.73. Further, the half-inhibitory concentration (IC50) was 18.6 nM against Translocator protein [7] and 5.2 nM on Translocator protein [13]. Moreover, the pIC50 in assay [8] was determined as 5.

Regarding `C=CCN(CC=C)C(=O)Cc1c(-c2ccc(Cl)cc2)nc2c(Cl)cc(Cl)cn12`, the Concentration came out at 18.1 ng/mL with Rattus norvegicus [1]; 9 ng/mL in the assay with Rattus norvegicus [3]; 12.2 ng/mL with Rattus norvegicus [4]; 8.6 ng/g in the assay with Rattus norvegicus [6]; 11.5 ng/g in the assay with Rattus norvegicus [9]; 3.2 ng/g in the assay on Rattus norvegicus [12]. Further, the Ki in assay [2] was 7750 nM; on Translocator protein [10], 4.77 nM; at Translocator protein [11], 4.06 nM. Moreover, the Selectivity index in assay [5] worked out at 3.25. For the same compound, the IC50 is 5.6 nM at Translocator protein [7] and 8.09 nM against Translocator protein [13]. Further, in [8], the pIC50 turned out to be 5.

In the case of `CCCCN(C)C(=O)Cc1c(-c2ccccc2)nc2c(Cl)cc(Cl)cn12`, the Concentration in the assay on Rattus norvegicus [1] came out at 16.5 ng/mL; with Rattus norvegicus [3], 10.4 ng/mL; in the assay on Rattus norvegicus [4], 13.6 ng/mL; with Rattus norvegicus [6] it was 9.2 ng/g; in the assay on Rattus norvegicus [9], 10.6 ng/g; with Rattus norvegicus [12] it was 4.1 ng/g. In addition, the Selectivity index in assay [5] was 3.64. In addition, the IC50 was 2.3 nM against Translocator protein [7] and 3.5 nM on Translocator protein [13]. The pIC50 in assay [8] was 5. The results for the Ki at Translocator protein [10] and at Translocator protein [11] were 2.16 nM and 1.72 nM, respectively.

For the compound `CCCCN(CCCC)C(=O)Cc1c(-c2ccc(Cl)cc2)nc2c(Cl)cccn12`, the Concentration in the assay on Rattus norvegicus [1] turned out to be 23.4 ng/mL; in the assay with Rattus norvegicus [3], 14.9 ng/mL; with Rattus norvegicus [4] it was 26 ng/mL; in the assay with Rattus norvegicus [6], 8.8 ng/g; in the assay on Rattus norvegicus [9] it was 10.3 ng/g; in the assay with Rattus norvegicus [12], 2.9 ng/g. The Ki in assay [2] was 6880 nM; on Translocator protein [10] it was 4.64 nM; on Translocator protein [11] it was 17.2 nM. Further, the Selectivity index in assay [5] was 7.65. Besides, the half-inhibitory concentration (IC50) on Translocator protein [7] was 22.6 nM; against Translocator protein [13] it was 7.87 nM. The same compound registered a pIC50 in [8] of 5.

Take `CN(C(=O)Cc1c(-c2ccc(Cl)cc2)nc2c(Cl)cc(Cl)cn12)c1ccccc1`: the Concentration with Rattus norvegicus [1] amounted to 20.3 ng/mL; with Rattus norvegicus [3], 8.3 ng/mL; in the assay with Rattus norvegicus [4], 13.9 ng/mL; with Rattus norvegicus [6], 7.4 ng/g; in the assay with Rattus norvegicus [9], 7.2 ng/g; in the assay with Rattus norvegicus [12], 2.8 ng/g. Moreover, the results for the Ki (in assay [2]; at Translocator protein [10]; on Translocator protein [11]) were 6880 nM, 0.203 nM and 1.27 nM, respectively. In addition, the Selectivity index in [5] worked out at 3.77. For the same compound, the IC50 at Translocator protein [7] is 1.7 nM; against Translocator protein [13], 0.33 nM. In assay [8], this compound displayed a pIC50 of 5.

Take `CCCCN(C(=O)Cc1c(-c2ccccc2)nc2c(Cl)cc(Cl)cn12)c1ccccc1`: the Concentration in the assay on Rattus norvegicus [1] stood at 21.3 ng/mL; in the assay with Rattus norvegicus [3], 8.9 ng/mL; in the assay with Rattus norvegicus [4], 17.3 ng/mL; with Rattus norvegicus [6], 16.3 ng/g; with Rattus norvegicus [9], 5.8 ng/g; with Rattus norvegicus [12], 2.6 ng/g. In addition, the results for the Ki (in assay [2]; at Translocator protein [10]; at Translocator protein [11]) were 6880 nM, 6.78 nM and 3.5 nM, respectively. For the same compound, in assay [5], the Selectivity index was 3.34. Further, the IC50 at Translocator protein [7] was 4.6 nM; against Translocator protein [13], 11.5 nM. In assay [8], this compound came in with a pIC50 of 5.

On to `O=C(Cc1c(-c2ccc(Cl)cc2)nc2c(Cl)cc(Cl)cn12)N1CCCCC1`, for which the Concentration in the assay on Rattus norvegicus [1] worked out at 19.4 ng/mL; in the assay on Rattus norvegicus [3], 9.6 ng/mL; with Rattus norvegicus [4] it was 12.2 ng/mL; in the assay on Rattus norvegicus [6] it was 7.3 ng/g; in the assay on Rattus norvegicus [9], 7.8 ng/g; in the assay on Rattus norvegicus [12], 2.9 ng/g. For the same compound, the Ki in assay [2] came out at 7590 nM; on Translocator protein [10], 3.05 nM; on Translocator protein [11], 65.4 nM. Moreover, in [5], the Selectivity index stood at 2.04. In addition, the IC50 on Translocator protein [7] is 92 nM; against Translocator protein [13], 5 nM. In addition, the negative-log IC50 (pIC50) in [8] came out at 5.

Take `O=C(Cc1c(-c2ccc(Cl)cc2)nc2c(Cl)cc(Cl)cn12)N1CCc2ccccc2C1`: the results for the Ki (in [2]; on Translocator protein [10]; at Translocator protein [11]) were 6880 nM, 2.97 nM and 25.3 nM, respectively. For the same compound, the Selectivity index in [5] was determined as 2.45. The IC50 against Translocator protein [7] was 35.6 nM; on Translocator protein [13], 4.86 nM. The same compound registered a pIC50 in assay [8] of 5.

As to `CCCCN(C)C(=O)Cc1c(-c2ccc(Cl)cc2)nc2c(Cl)cc(Cl)cn12`, the Concentration with Rattus norvegicus [1] turned out to be 16.2 ng/mL; with Rattus norvegicus [3] it was 8.1 ng/mL; with Rattus norvegicus [4] it was 14.9 ng/mL; in the assay with Rattus norvegicus [6], 7.4 ng/g; in the assay on Rattus norvegicus [9], 8.9 ng/g; with Rattus norvegicus [12] it was 3.9 ng/g. Also, the results for the Ki (in assay [2]; at Translocator protein [10]; at Translocator protein [11]) were 6880 nM, 0.302 nM and 2.46 nM, respectively. Moreover, the Selectivity index in assay [5] is 3.48. Besides, the concentration for half-maximal inhibition (IC50) was 3.3 nM on Translocator protein [7] and 0.45 nM at Translocator protein [13]. Further, the pIC50 in [8] was 5.
